The record followed here is ChEMBL document CHEMBL1123741 (J Med Chem, 1987).

In data set [1] the test system is Mus musculus. Kind of data set: Compound was evaluated for its effect of HSV -2 induced mortality in mice measured as survivors/total (%) at the dose of 100 mg/kg per day; 3/8. The format is functional. The method in brief:
(§1)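 Female Swiss mice, 16–18 g, anesthetized and inoculated intracerebrally with 10 LD50 of HSV 2 (G strain), then randomized into groups of 8–12. Dosing was ip, b.i.d. for 5 consecutive days, starting 1 h postinfection. Mortality was followed for 21 days. P values were from the two-tailed Fisher exact test for survivors and the Gehan-Wilcoxon test for mean survival time.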

The test system of data set [2] is Mus musculus. Kind of data set: Compound was evaluated for its effect on HSV -2 induced mortality in mice measured as mean survival time (MST) at the dose of 25 mg/kg per day. Format: functional. An outline of the steps: as §1
The test system of data set [3] is Mus musculus. The data set is described as follows: Compound was evaluated for its effect of HSV -2 induced mortality in mice measured as survivors/total (%) at the dose of 50 mg/kg per day; 4/10. The format is functional. An outline of the steps: as §1
Data set [4] has as its system Mus musculus. The data set is described as follows: Compound was evaluated for its effect on HSV -2 induced mortality in mice measured as mean survival time (MST) at the dose of 12.5 mg/kg per day. The format is functional. The method in brief: as §1
Data set [5] is filed under the species Cavia porcellus. The data set is described as follows: Compound (5%) was evaluated for its effect on (no. of areas = 4)mean peak lesion score in HSV-1 cutaneous infection of guinea pig; expressed as mean peak lesion score. The format is functional.
The subject of data set [6] is Mus musculus. Kind of data set: Compound was evaluated for its effect of HSV -2 induced mortality in mice measured as survivors/total (%) at the dose of 12.5 mg/kg per day; 2/10. Format: functional. An outline of the steps: as §1
For data set [7], the species on record is Cavia porcellus. The data set is described as follows: Compound (5%) was evaluated for its effect on (no. of areas = 4) time to start healing in HSV-1 cutaneous infection of guinea pig; expressed as time to start healing. Format: functional.
For data set [8], the system named is Mus musculus. The data set is described as follows: Compound was evaluated for its effect of HSV -2 induced mortality in mice measured as survivors/total (%) at the dose of 25 mg/kg per day; 3/9. Format: functional. An outline of the steps:
as §1

Data set [9] concerns Vero. Kind of data set: Compound was evaluated for antiviral activity against Herpes simplex virus (HSV) -1 (BW) in Vero cell cultures. The format is functional. The conditions noted are these: Chlorocebus sabaeus, read-out: ID50 (the source's name). The method in brief:
(§2)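 Vero cell cultures were infected with HSV-1 strain BWˢ or HSV-2 strain MS. Antiviral activity was read by the dye-uptake method. The 50% inhibitory dose (ID50) was obtained by linear regression.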

The species entered for data set [10] is Cavia porcellus. Kind of data set: Compound (5%) was evaluated for its effect on (no. of areas = 4) mean area under lesion score-day curve in HSV-1 cutaneous infection of guinea pig; expressed as mean area under lesion score-day curve. Format: functional.
The species entered for data set [11] is Cavia porcellus. The data set is described as follows: Compound (5%) was evaluated for its effect on (no. of areas = 4)maximum score in HSV-1 cutaneous infection of guinea pig; expressed as maximum score. The format is functional.
In data set [12] the test system is Vero. Kind of data set: Compound was evaluated for antiviral activity against Herpes simplex virus (HSV) -2 (MS) in Vero cell cultures. The note with it: Chlorocebus sabaeus, read-out: ID50 (the source's name). Format: functional. The method in brief: as §2
Data set [13] concerns Mus musculus. Kind of data set: Compound was evaluated for its effect on HSV -2 induced mortality in mice measured as mean survival time (MST) at the dose of 100 mg/kg per day. Format: functional. An outline of the steps:
as §1

For data set [14], the system named is Mus musculus. Kind of data set: Compound was evaluated for its effect on HSV -2 induced mortality in mice measured as mean survival time (MST) at the dose of 50 mg/kg per day. Format: functional. The method in brief:
as §1

In data set [15] the test system is Mus musculus. Kind of data set: Compound was evaluated for its effect ofHSV -2 induced mortality in mice measured as survivors/total (%) at the dose of 50 mg/kg per day; 3/10. Format: functional. The method in brief: as §1
For data set [16], the system named is Mus musculus. Kind of data set: Compound was evaluated for its effect ofHSV -2 induced mortality in mice measured as survivors/total (%) at the dose of 100 mg/kg per day; 5/10. Format: functional. The method in brief:
as §1

Data set [17] relates to Mus musculus. The data set is described as follows: Compound was evaluated for its effect on HSV -2 induced mortality in mice measured as survivors/total (%) at the dose of 200 mg/kg per day; 6/12. Format: functional. An outline of the steps:
as §1

Data set [18] relates to Mus musculus. Kind of data set: Compound was evaluated for its effect ofHSV -2 induced mortality in mice measured as survivors/total (%) at the dose of 12.5 mg/kg per day; 2/10. The format is functional. An outline of the steps: as §1
Data set [19] has as its system Mus musculus. The data set is described as follows: Compound was evaluated for its effect ofHSV -2 induced mortality in mice measured as survivors/total (%) at the dose of 25 mg/kg per day; 0/10. Format: functional. The method in brief: as §1
Data set [20] deals with Mus musculus. The data set is described as follows: Compound was evaluated for its effect on HSV -2 induced mortality in mice measured as mean survival time (MST) at the dose of 200 mg/kg per day. Format: functional. An outline of the steps: as §1
Data set [21] is filed under the species Cavia porcellus. Kind of data set: Compound (5%) was evaluated for its effect on (no. of areas = 3)maximum score in HSV-1 cutaneous infection of guinea pig; expressed as maximum score. The format is functional.
The species named for data set [22] is Cavia porcellus. Kind of data set: Compound (5%) was evaluated for its effect on (no. of areas = 3) mean area under lesion score-day curve in HSV-1 cutaneous infection of guinea pig; expressed as mean area under lesion score-day curve. The format is functional.
Data set [23] relates to Human alphaherpesvirus 1. The data set is described as follows: Compound (5%) was evaluated for its effect on (no. of areas = 3)mean peak lesion score in HSV-1 cutaneous infection of guinea pig; expressed as mean peak lesion score. The format is functional.
Data set [24] is filed under the species Cavia porcellus. The data set is described as follows: Compound (5%) was evaluated for its effect on (no. of areas = 3) time to start healing in HSV-1 cutaneous infection of guinea pig; expressed as time to start healing. Format: functional.
For data set [25], the system named is Mus musculus. The data set is described as follows: Compound was evaluated for its effect of HSV -2 induced mortality in mice measured as survivors/total (%) at the dose of 200 mg/kg per day; 6/10. Format: functional. An outline of the steps: as §1
Data set [26] concerns Mus musculus. The data set is described as follows: Compound was evaluated for its effect of HSV -2 induced mortality in mice measured as survivors/total (%) at the dose of 25 mg/kg per day; 5/10. The format is functional. The method in brief: as §1
In data set [27] the test system is Mus musculus. Kind of data set: Compound was evaluated for its effect of HSV -2 induced mortality in mice measured as survivors/total (%) at the dose of 50 mg/kg per day; 5/10. Format: functional. The method in brief:
as §1

Data set [28] has as its system Mus musculus. The data set is described as follows: Compound was evaluated for its effect of HSV -2 induced mortality in mice measured as survivors/total (%) at the dose of 100 mg/kg per day; 3/10. The format is functional. The method in brief:
as §1

Data set [29] is filed under the species Cavia porcellus. The data set is described as follows: Compound (5%) was evaluated for its effect on (no. of areas =3) time to start healing in HSV-1 cutaneous infection of guinea pig; expressed as time to start healing. Format: functional.
Substrate in data set [30]: O=c1[nH]c(=O)n([C@@H]2O[C@H](CO)[C@@H](O)[C@@H]2F)cc1I
The note with it: Chlorocebus sabaeus; Vero.

Substrate in data set [31]: NC1=NC(=O)C2N=CN(COCCO)C2=N1
The conditions noted are these: Chlorocebus sabaeus; Vero.

Substrate in data set [32]: Cc1cn([C@@H]2O[C@H](CO)[C@@H](O)[C@@H]2F)c(=O)[nH]c1=O
The note with it: Chlorocebus sabaeus; Vero.

≈ marks a conversion by molar mass, not a printed value.

With `NC1=NC(=O)C2N=CN(COCCO)C2=N1` (stereo not given), the Activity is 3% in data set [1]; 4% in data set [3]; 2.5 in data set [5]; 2% in data set [6]; 6.25 days in data set [7]; 3% in data set [8]. Also, the Activity in data set [10] came out at 15.2; in data set [11] it was 4 days. Besides, the MST in [2] turned out to be 10 days; in [4], 8 days; in data set [13], 13 days; in [14], 10 days. Also, the IC50 was 0.7 µg/mL (≈ 3.11 µM) in [9] and 1.1 µg/mL (≈ 4.88 µM) in data set [12].

Regarding `CCc1cn([C@@H]2O[C@H](CO)[C@@H](O)[C@@H]2F)c(=O)[nH]c1=O`, the MST in data set [2] was 9 days; in data set [4], 8 days; in data set [20], 19 days; in [13], 18 days; in data set [14] it was 12 days. Also, the Activity turned out to be 1.5 in data set [5]; 3% in data set [15]; 5% in data set [16]; 6% in [17]; 2% in [18]; 6.5 days in [7]. The Activity is 0% in data set [19], 10 in data set [10] and 3 days in data set [11]. Besides, the figures for the IC50 in [9] and in data set [12] were 0.99 µg/mL (≈ 3.61 µM) and 2.7 µg/mL (≈ 9.85 µM), respectively.

For `Cc1cn([C@@H]2O[C@H](CO)[C@@H](O)[C@@H]2F)c(=O)[nH]c1=O` [5-METHYL-2'-FLUOROARAURACIL], the Activity in data set [21] turned out to be 2.67 days; in [22] it was 2.7; in [23], 0.75; in data set [24], 5.33 days. The IC50 was determined as 1.3 µg/mL (≈ 5 µM) in [9] and 0.13 µg/mL (≈ 0.5 µM) in [12].

For `O=c1[nH]c(=O)n([C@@H]2O[C@H](CO)[C@@H](O)[C@@H]2F)cc1I` [FIALURIDINE], the MST was 18 days in data set [2]; 10 days in data set [4]; 21 days in data set [20]; 13 days in data set [13]; 18 days in data set [14]. Also, the Activity was determined as 3 days in data set [21]; 9.6 in [22]; 1 in [5]; 6% in data set [25]; 5% in data set [26]; 5% in data set [27]. Besides, the Activity in data set [6] came to 2%; in [28] it was 3%; in data set [29], 4.67 days. Also, the IC50 came out at 0.96 µg/mL (≈ 2.58 µM) in data set [9] and 0.64 µg/mL (≈ 1.72 µM) in data set [12].

B1: Thymidine kinase, cytosolic (Homo sapiens), P04183 (protein)
chain: MSCINLPTVLPGSPSKTRGQIQVILGPMFSGKSTELMRRVRRFQIAQYKCLVIKYAKDTRYSSSFCTHDRNTMEALPACLLRDVAQEALGVAVIGIDEGQFFPDIVEFCEAMANAGKTVIVAALDGTFQRKPFGAILNLVPLAESVVKLTAVCMECFREAAYTKRLGTEKEVEVIGGADKYHSVCRLCYFKKASGQPAGPDNKENCPVPGKPGEAVAARKLFAPQQILQCSPAN
Take B1: the inhibition constant (Ki) is 53 µM in data set [30], greater than 4.92 mM in data set [31] and 60 µM in data set [32].
